Compound activity as filed in PubChem.
Only a selection was taken, and hits are over-represented in it overall.
S1P4 agonist = activates the human S1P4 receptor. O95977. S1P4-expressing cell line, agonist reporter assay. activation, % at 4.98 µM. 0.35% of 220,000 active; in the data active = activation above about 11%;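 also: 0% = DMSO vehicle and 100% = reference agonist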
S1P3 antag = S1P3 (human) receptor antagonism; 0.27% of 170,000 active; CHO S1P3 NFAT-BLA reporter, FRET fluorescence, antagonist mode; inhibition, % at 4.98 µM; AID 485;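 active = inhibition above the plate cutoff, the mean inhibition of test wells on that plate plus 3 SD, cut at about 28% in these data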;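 also: cells challenged with S1P at its EC80 of 0.8 µM; blue over green emission ratio from cleaved BLA substrate after 4 h stimulation; 0% = S1P-stimulated wells and 100% = unstimulated DMSO-only wells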
Target sequence (Q99500 whole entry, looked up): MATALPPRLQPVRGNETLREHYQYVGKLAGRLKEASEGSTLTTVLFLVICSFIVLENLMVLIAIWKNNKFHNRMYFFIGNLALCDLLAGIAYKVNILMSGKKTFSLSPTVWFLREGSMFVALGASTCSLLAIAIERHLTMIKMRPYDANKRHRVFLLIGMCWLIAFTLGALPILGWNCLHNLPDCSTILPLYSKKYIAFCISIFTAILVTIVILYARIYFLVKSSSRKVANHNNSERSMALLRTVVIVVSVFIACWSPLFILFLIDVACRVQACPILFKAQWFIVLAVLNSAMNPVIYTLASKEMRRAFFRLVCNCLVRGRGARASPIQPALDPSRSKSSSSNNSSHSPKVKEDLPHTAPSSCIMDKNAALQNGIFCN
Mdm2 ligase inh = blocks human Mdm2 ubiquitin ligase activity | Q00987 | cell-based MDM2 ubiquitination luciferase reporter, 2 h; 0 = plate control, 100 = twice control, blank-subtracted | signal enhancement, % at 5 µM | 0.11% of 210,000 active;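 active = signal enhancement of 30% or more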;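 also: luminescence tracks abundance of the self-degrading MDM2-luciferase fusion protein; higher signal means inhibition of MDM2 E3 ligase activity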
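Material: stable MDM2–luciferase fusion reporter cells / Quantity: 2000 cells/well / Dosing: single 5 µM compound dose, 0.2% final DMSO / Buffer or medium: DMEM / Schedule: 4 h cell settling then 2 h compound exposure, 37 °C / Detection: luminescence with SteadyLite reagent, 15 min at room temperature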
S1P4 antagonist = human S1P4 receptor antagonism. O95977. S1P4-expressing cells, antagonist mode, reporter read-out. inhibition, % at 4.98 µM. 0.26% of 220,000 active; in the data active = inhibition above about 29%;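 also: 0% = wells stimulated with agonist and 100% = vehicle wells without agonist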
L major viab = inhibitors of Leishmania major promastigote growth. inhibition, % at 10 µM. AID 1063. Leishmania major promastigotes, resazurin fluorescence viability. 9% of 200,000 active; in the data active = inhibition above about 50%;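 also: promastigotes grown with compound for 44 hours at 28 °C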
S1P4 antag cf = confirmation of human S1P4 receptor antagonists; 71% of 520 active; inhibition, % at 4.98 µM; shares compounds with S1P4 antagonist; S1P4-expressing cell line, antagonist mode, reporter read-out; in the data active = inhibition above about 30%
S1P1 antagonist = counter-screen for S1P4 antagonists: antagonists of human S1P1; shares compounds with S1P4 antagonist; inhibition, % at 4.98 µM; cell-based S1P1 antagonist counterscreen, inhibition; 37% of 520 active; in the data active = inhibition above about 40%;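 also: receptor stimulated with S1P near its EC80; 0% = agonist stimulated wells and 100% = vehicle only wells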
Starred values were filed as active, the others as inactive; . = no result shown.

SMILES | S1P4 agonist | S1P3 antag | Mdm2 ligase inh | S1P4 antagonist | L major viab | S1P4 antag cf | S1P1 antagonist
CCN(CC)C(=O)CN(C#N)c1nc(Cl)nc(N(C)C)n1 | -2 | -16 | 6 | 42* | -5 | 50* | 39
N#Cc1nccnc1S(=O)(=O)c1cccs1 | 0 | 4 | -18 | 41* | . | 97* | 56*
COc1cc(NC(=O)Cn2ncc(Cl)c(Cl)c2=O)c(C)cc1[N+](=O)[O-] | 10 | -15 | -25 | 93* | 89* | 119* | 40*
CC(=O)n1cc(N(C(=O)CCl)c2ccc(C)cc2)c2ccccc21 | 1 | -13 | -13 | 29* | . | 106* | 45*
CCOCCCn1c(=N)c(C(=O)NCc2ccc3c(c2)OCO3)cc2c(=O)n3ccccc3nc21 | 3 | 18 | 10 | -10 | 28 | . | .
CCCCn1c(SCC(N)=O)nc2ccc(N3CCOCC3)cc2c1=O | -3 | . | -11 | 1 | 0 | . | .
CC(C)CCN1C(=O)c2ccc(C(=O)NCC3CCCO3)cc2C1=O (configuration not stated) | 2 | -10 | -12 | 12 | -2 | . | .
O=C1c2ccccc2C(=O)N1CCCCN(C(=O)c1cc2ccccc2oc1=O)c1ccc(F)cc1F | 7 | -22 | -3 | -21 | 7 | . | .
Cc1ccc(-c2nc(NC(=O)c3ccc(S(=O)(=O)N(CCC#N)CCC#N)cc3)sc2-c2ccccc2)cc1 | 1 | 6 | -1 | -23 | 18 | . | .
Cc1cc(Cl)n2c(nc3cc(F)c(F)cc32)c1C#N | 3 | -10 | -47 | 31* | 91* | 112* | 81*
COc1ccc(-c2cc3nc4ccccc4n3c(N)c2C#N)cc1 | 0 | -5 | 15 | 8 | . | . | .
O=C(/C=C/c1ccccc1)CC(O)(c1ccccc1)C(F)(F)C(F)F (configuration not stated) | -3 | . | -16 | 58* | 100* | 106* | 33
CCCOC(=O)Nc1sc2c(c1C(N)=O)CCCC2 | 2 | -7 | -19 | 8 | -3 | . | .
N#Cc1ccc(/C=C/C(=O)c2cccnc2)cc1 | 1 | -5 | 2 | 44* | 101* | 53* | 52*
Fc1ccc(CN2C3=NCCN3c3ccccc32)cc1 | -1 | -4 | -7 | -2 | . | . | .
OC(CN1C2=NCCN2c2ccccc21)c1ccc(Br)cc1 (configuration not stated) | -1 | 2 | -23 | 13 | 1 | . | .
CNc1ccc(/C=C/C(=O)c2ccc(C)cc2)cc1[N+](=O)[O-] | 1 | 1 | 1 | -12 | 24 | . | .
CC1Cn2c(nnc2-c2cc3ccccc3cc2O)S1 (configuration not stated) | 1 | -2 | -19 | 34* | 3 | 6 | 26
Cc1ccc(C(=O)N/C(=C\c2ccc(-c3ccc(Cl)cc3)o2)C(=O)NCCCN(C)C)cc1 | -1 | -2 | -19 | 36* | 101* | 2 | -5
O=C(NCc1cccnc1)/C(=C\c1ccc(-c2ccc(Cl)c(Cl)c2)o1)S(=O)(=O)c1ccccc1 | -1 | 10 | . | 58* | 100* | 108* | 48*
CCCC(=O)OCCNc1cc(Sc2nc3ccccc3[nH]2)c2nonc2c1[N+](=O)[O-] | 1 | -7 | -11 | 52* | 53* | 106* | -7
COc1ccc(NC(=O)/C(Cl)=C(/Cl)S(=O)(=O)Cc2ccccc2)cn1 | 4 | . | -10 | 66* | 42 | 119* | 62*
COc1ccc(NC(=O)CN2CCOCC2)cc1 | -1 | . | -10 | -14 | -5 | . | .
CC(C)CNC(=O)c1ccc(COc2ccc(Cl)cc2Cl)o1 | 1 | . | 3 | -28 | 18 | . | .
Cc1ccc(S(=O)(=O)c2c[nH]c3cc4c(cc3c2=O)OCO4)cc1 | -2 | 12 | 4 | 12 | . | . | .
SMILES | S1P4 agonist | S1P3 antag | Mdm2 ligase inh | S1P4 antagonist | L major viab | S1P4 antag cf | S1P1 antagonist
Cc1cc(C)c([N+](=O)[O-])cc1NCC(=O)N1CCN(c2ccccc2)CC1 | -1 | 7 | -17 | 38* | -1 | -5 | -9
Cc1ccc(-c2csc(NC(=O)C3CCN(S(=O)(=O)c4cccs4)CC3)n2)cc1 | -1 | 2 | -29 | 59* | 76* | 5 | 14
COc1ccc(Nc2nc(Nc3ccc(OC)cc3)nc(SC3=NCCS3)n2)cc1 | -2 | . | -15 | 29* | 10 | 47* | 21
CCC(CC)NC(=O)CO/N=C/c1ccccc1OC(F)F | 1 | -19 | 0 | 39* | 28 | 0 | -6
COC(=O)c1ccccc1NC(=O)CN(c1ccccc1)S(=O)(=O)N(C)C | -1 | 12 | -4 | -10 | -4 | . | .
S=C(NC1CC2CCC1C2)N1CCN(c2cccc(Cl)c2)CC1 (configuration not stated) | 0 | -3 | -3 | 4 | 3 | . | .
Cn1cc([N+](=O)[O-])c(C(=O)Nc2cc(Oc3ccccc3)cc([N+](=O)[O-])c2)n1 | 0 | -11 | 13 | 37* | -5 | 111* | -3
N[C@@H](Cc1ccccc1)c1nnc(SC/C=C/c2ccccc2)o1 | 1 | 2 | -12 | 4 | . | . | .
Cc1cc(C)n2c(=O)c3ccc(Cl)cc3nc2c1C#N | 0 | -15 | -6 | -3 | -6 | . | .
CNC(=O)c1[nH]cnc1C(=O)N[C@@H](Cc1ccccc1)C(=O)OC(C)(C)C | 0 | -12 | . | 8 | -8 | . | .
COc1ccc(CCNC(=O)C(=O)Nc2ccc3c(c2)OCO3)cc1OC | 0 | -2 | 2 | 15 | -2 | . | .
O=C1c2cccc3c([N+](=O)[O-])ccc(c23)C(=O)N1c1ccccn1 | -3 | . | -1 | 105* | 100* | 113* | 151*
Cn1c(/C(C#N)=C/Nc2ccccn2)nc2ccccc21 | 0 | . | -2 | 1 | -5 | . | .
CCn1c(Cc2ccccc2)nnc1SCc1ccc([N+](=O)[O-])cc1 | -3 | 8 | -4 | -18 | -3 | . | .
Cc1ccc(C)c(Oc2cc(NC(=O)CCCn3nc(C)c([N+](=O)[O-])c3C)cc([N+](=O)[O-])c2)c1 | 4 | 17 | -5 | 5 | 7 | . | .
COc1cccc(-n2nnnc2S(C)(=O)=O)c1 | 0 | . | -7 | 42* | 97* | 110* | 17
CS(=O)(=O)c1nc(-c2ccccc2)cc(C(F)(F)F)n1 | 0 | . | 15 | 40* | 2 | 116* | 18
O=C(Nc1nnc(SCc2ccc(F)cc2)s1)c1ccccn1 | 0 | 14 | -5 | 31* | 99* | 101* | 73*
Cc1ccc(NN2C(=O)C=C(c3ccccc3)C2=O)cc1 | 0 | 15 | -2 | 37* | 7 | 57* | 36
Cc1c(Br)c([N+](=O)[O-])nn1C(C)C(=O)Nc1ccc2c(c1)OCO2 (configuration not stated) | 1 | . | -2 | -14 | 27 | . | .
Cc1cc(NC2CCCCC2)nc2ccccc12 | 0 | -10 | -14 | 30* | 84* | 18 | 55*
